According to ChEMBL document CHEMBL1133675, “New substituted 1-(2,3-dihydrobenzo[1, 4]dioxin-2-ylmethyl)piperidin-4-yl derivatives with alpha(2)-adrenoceptor antagonist activity” (J Med Chem, 2000):
Activity calls are given as the source filed them. Unless noted, no cut-off for these calls is given here.

Experiments:
[1] = target: T1, Adrenergic receptor alpha-1 (Rattus norvegicus, UniProt P15823+P23944+P43140); test: In vitro inhibition of specific binding of [3H]- prazosin to alpha-1 adrenergic receptor site in rat brain membranes.; type: cell membranes
T1 sequence (P15823 whole entry): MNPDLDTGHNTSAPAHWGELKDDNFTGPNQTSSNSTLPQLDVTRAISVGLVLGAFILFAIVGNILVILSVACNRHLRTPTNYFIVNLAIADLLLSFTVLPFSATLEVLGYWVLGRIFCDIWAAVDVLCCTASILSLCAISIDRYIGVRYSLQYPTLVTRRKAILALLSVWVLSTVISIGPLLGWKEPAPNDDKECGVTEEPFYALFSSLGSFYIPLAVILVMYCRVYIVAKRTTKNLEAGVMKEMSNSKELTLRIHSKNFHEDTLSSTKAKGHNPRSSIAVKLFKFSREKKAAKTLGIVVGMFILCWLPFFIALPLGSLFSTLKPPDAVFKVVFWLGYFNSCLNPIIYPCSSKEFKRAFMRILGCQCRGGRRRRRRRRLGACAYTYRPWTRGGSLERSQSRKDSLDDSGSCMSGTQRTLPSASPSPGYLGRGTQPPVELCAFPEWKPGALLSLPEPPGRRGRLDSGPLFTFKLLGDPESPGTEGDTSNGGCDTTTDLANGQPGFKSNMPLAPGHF
T1 sequence (P23944 whole entry): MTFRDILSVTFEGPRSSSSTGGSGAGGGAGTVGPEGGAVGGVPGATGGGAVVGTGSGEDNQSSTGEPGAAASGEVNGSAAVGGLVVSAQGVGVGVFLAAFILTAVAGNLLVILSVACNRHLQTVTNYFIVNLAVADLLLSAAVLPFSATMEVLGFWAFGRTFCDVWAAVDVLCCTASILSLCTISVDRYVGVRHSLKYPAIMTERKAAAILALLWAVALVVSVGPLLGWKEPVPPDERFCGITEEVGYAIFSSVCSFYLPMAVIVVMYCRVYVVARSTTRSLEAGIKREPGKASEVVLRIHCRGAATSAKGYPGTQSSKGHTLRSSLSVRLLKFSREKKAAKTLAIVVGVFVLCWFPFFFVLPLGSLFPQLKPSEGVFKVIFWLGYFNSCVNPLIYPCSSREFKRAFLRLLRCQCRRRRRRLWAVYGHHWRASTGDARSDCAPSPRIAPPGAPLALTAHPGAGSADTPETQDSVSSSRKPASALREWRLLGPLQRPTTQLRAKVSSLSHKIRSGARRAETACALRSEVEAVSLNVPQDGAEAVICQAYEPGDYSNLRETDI
T1 sequence (P43140 whole entry): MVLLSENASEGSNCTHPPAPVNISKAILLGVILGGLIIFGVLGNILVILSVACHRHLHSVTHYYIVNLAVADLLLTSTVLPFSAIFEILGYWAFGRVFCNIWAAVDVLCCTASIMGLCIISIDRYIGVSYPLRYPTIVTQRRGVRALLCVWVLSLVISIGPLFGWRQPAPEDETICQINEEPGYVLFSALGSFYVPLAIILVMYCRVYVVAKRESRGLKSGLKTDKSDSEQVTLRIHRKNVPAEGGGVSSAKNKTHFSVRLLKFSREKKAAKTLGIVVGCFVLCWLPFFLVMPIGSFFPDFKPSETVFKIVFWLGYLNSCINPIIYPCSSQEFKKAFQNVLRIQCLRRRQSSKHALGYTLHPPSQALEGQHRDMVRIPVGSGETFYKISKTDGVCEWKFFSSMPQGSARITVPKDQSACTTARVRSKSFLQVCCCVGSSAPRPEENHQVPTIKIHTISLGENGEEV

[2] = target: T2, Adrenergic receptor alpha-2 (Rattus norvegicus, UniProt P22086+P19328+P22909); test: In vitro inhibition of binding of [3H]-RX-821002 to alpha-2 adrenergic receptor site in rat brain membranes.; type: cell membranes
T2 sequence (P22086 whole entry): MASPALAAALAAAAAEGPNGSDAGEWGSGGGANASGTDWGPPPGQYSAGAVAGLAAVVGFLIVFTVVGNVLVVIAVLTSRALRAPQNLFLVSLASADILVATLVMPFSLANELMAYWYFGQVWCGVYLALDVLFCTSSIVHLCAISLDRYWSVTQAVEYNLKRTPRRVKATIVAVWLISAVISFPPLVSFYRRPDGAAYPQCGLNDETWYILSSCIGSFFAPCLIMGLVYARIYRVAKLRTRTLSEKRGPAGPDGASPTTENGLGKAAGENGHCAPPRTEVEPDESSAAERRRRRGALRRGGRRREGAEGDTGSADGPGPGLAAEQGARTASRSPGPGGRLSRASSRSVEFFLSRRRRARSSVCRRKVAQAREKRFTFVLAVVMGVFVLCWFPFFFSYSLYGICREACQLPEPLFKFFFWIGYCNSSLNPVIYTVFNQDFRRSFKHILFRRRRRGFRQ
T2 sequence (P19328 whole entry): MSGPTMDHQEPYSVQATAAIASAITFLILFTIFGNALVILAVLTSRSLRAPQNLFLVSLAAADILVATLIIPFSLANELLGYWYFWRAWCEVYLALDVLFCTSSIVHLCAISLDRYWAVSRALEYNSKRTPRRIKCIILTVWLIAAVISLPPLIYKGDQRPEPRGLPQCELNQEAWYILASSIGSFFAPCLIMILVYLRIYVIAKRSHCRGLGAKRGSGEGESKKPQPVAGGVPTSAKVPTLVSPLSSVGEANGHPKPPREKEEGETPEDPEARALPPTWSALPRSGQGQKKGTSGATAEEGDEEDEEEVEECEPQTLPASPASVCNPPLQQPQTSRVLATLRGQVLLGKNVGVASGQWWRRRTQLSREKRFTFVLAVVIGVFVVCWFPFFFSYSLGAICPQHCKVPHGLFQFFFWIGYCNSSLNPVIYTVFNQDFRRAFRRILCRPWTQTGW
T2 sequence (P22909 whole entry): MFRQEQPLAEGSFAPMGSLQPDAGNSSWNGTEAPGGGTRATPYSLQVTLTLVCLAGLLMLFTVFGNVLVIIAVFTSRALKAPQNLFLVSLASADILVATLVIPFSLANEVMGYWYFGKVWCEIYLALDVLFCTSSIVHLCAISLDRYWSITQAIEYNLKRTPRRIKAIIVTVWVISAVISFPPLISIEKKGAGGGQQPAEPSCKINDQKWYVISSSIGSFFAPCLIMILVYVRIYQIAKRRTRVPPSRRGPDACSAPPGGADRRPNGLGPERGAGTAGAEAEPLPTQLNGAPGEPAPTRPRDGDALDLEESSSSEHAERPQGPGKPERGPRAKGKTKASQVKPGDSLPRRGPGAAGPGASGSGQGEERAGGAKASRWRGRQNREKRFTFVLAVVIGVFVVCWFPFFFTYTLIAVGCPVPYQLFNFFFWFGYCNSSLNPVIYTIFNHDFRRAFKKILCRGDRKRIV

D(2) dopamine receptor = D(2) dopamine receptor (Rattus norvegicus, UniProt P61169); test: In vitro inhibition of specific binding of [3H]-YM 09151-2 to Dopamine receptor D2 site in rat striatal tissue.; type: tissue-based, Striatum
Mus musculus [3] = test: In vivo antagonism of guanabenz-induced hypothermia in mice after intraperitoneal administration at a dose of 0.04-10 mg/kg; type: functional; settings: ip
Procedure, shortened: (§1)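 Male NMRI mice, 30-32 g, 5 per dose; test drug or vehicle given ip, then 5 min later guanabenz 1 mg/kg ip. Rectal temperature read by thermistor probe 25 min after guanabenz. Inhibition means temperature > 36 °C. […] Active dose range = doses inhibiting in more than 80% of animals.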

Mus musculus [4] = test: In vivo antagonism of guanabenz-induced hypothermia in mice after intraperitoneal administration at a dose of 0.63 mg/kg; type: functional; settings: ip; procedure, shortened: as §1
Mus musculus [5] = test: In vivo antagonism of guanabenz-induced hypothermia in mice after intraperitoneal administration; […]; type: functional, organism-based; procedure, shortened: as §1
Mus musculus [6] = test: In vivo antagonism of guanabenz-induced hypothermia in mice after peroral administration; Inactive; type: functional, organism-based
Procedure, shortened: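 Male NMRI mice (30-32 g), five per dose; vehicle or drug by oral gavage, guanabenz 1 mg/kg ip 35 min later. Rectal temperature by thermistor 25 min post-guanabenz; inhibition scored as temperature > 36 °C. […] Active range is doses giving inhibition in more than 80% of mice.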

Mus musculus [7] = test: In vivo antagonism of guanabenz-induced hypothermia in mice after intraperitoneal administration at a dose of 10-40 mg/kg; type: functional; settings: ip; procedure, shortened: as §1
Mus musculus [8] = test: In vivo antagonism of guanabenz-induced hypothermia in mice after peroral administration at a dose of 2.5-40 mg/kg; type: functional; settings: po
Procedure, shortened: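 Male NMRI mice (30-32 g), five per dose; vehicle or drug by oral gavage, guanabenz 1 mg/kg ip 35 min later. Rectal temperature by thermistor 25 min post-guanabenz; inhibition scored as temperature > 36 °C. Active range is doses giving inhibition in more than 80% of mice.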

Mus musculus [9] = test: In vivo antagonism of guanabenz-induced hypothermia in mice after intraperitoneal administration at a dose of 2.5-10 mg/kg; type: functional; settings: ip
Procedure, shortened: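 Male NMRI mice, 30-32 g, 5 per dose; test drug or vehicle given ip, then 5 min later guanabenz 1 mg/kg ip. Rectal temperature read by thermistor probe 25 min after guanabenz. Inhibition means temperature > 36 °C. Active dose range = doses inhibiting in more than 80% of animals.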

Sequence of D(2) dopamine receptor (P61169 whole entry): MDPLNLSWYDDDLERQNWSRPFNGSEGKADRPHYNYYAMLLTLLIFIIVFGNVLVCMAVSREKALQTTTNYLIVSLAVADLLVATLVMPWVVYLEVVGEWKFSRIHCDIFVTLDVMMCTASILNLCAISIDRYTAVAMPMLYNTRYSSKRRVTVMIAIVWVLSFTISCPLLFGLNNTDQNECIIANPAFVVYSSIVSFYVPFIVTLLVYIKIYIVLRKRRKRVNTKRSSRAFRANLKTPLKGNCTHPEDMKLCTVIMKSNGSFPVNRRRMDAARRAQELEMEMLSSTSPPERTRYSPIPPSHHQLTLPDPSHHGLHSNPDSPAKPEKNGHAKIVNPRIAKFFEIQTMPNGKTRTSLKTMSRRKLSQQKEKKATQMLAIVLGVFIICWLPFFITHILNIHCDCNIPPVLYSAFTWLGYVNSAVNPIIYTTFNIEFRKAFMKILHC

IC50 [1] | IC50 [2] | IC50 (D(2) dopamine receptor) | Structure (SMILES) | other results
0.018 µM | 0.005 µM | 0.016 µM | O=C1Nc2ccccc2CN1CCC1CCN(CC2COc3ccccc3O2)CC1 (stereo not drawn) | 
0.02 µM | 0.002 µM | 0.025 µM | O=C(NCCC1CCN(CC2COc3ccccc3O2)CC1)c1ccccc1[N+](=O)[O-] (stereo not drawn) | 
0.0115 µM | 0.001 µM | 0.0018 µM | O=C(Cc1ccccc1[N+](=O)[O-])NCCC1CCN(CC2COc3ccccc3O2)CC1 (stereo not drawn) | 

Further lines, the compound ahead of its results:

Structure (SMILES) | IC50 [1] | IC50 [2] | IC50 (D(2) dopamine receptor) | other results
CC(C)c1cccc(C(C)C)c1N1CCN(CCC2CCN(CC3COc4ccccc4O3)CC2)C1=O (stereo not drawn) | 0.18 µM | 0.036 µM | 0.48 µM | 
S=C(NCCC1CCN(CC2COc3ccccc3O2)CC1)Nc1ccccc1 (stereo not drawn) |  |  |  | ED50 (Mus musculus [3]): 0.02 mg/kg
COc1ccc(NC(=O)NCCC2CCN(CC3COc4ccccc4O3)CC2)cc1 (stereo not drawn) |  |  |  | ED50 (Mus musculus [4]): 0.27 mg/kg
O=C(NCCC1CCN(CC2COc3ccccc3O2)CC1)C(c1ccccc1)c1ccccc1 (stereo not drawn) |  |  |  | NA (Mus musculus [5]): inactive; NA (Mus musculus [6]): inactive
O=C1N(CCC2CCN(CC3COc4ccccc4O3)CC2)CCN1c1ccc(F)cc1 (stereo not drawn) |  |  |  | ED50 (Mus musculus [7]): 2.51 mg/kg
COc1cc(OC)c(N2CCN(CCC3CCN(CC4COc5ccccc5O4)CC3)C2=O)c(OC)c1 (stereo not drawn) | 0.2 µM | 0.0045 µM | 0.32 µM | ED50 (Mus musculus [8]): 1.07 mg/kg; ED50 (Mus musculus [9]): 0.41 mg/kg
O=C(NCCC1CCN(CC2COc3ccccc3O2)CC1)Nc1ccc(O)cc1 (stereo not drawn) |  |  |  | NA (Mus musculus [5]): inactive
